# Results taken from publication PMC8742638 (Clinical and Translational Science, 2021).
# Like-named read-outs stand apart in the source and are kept apart here.
# Key:
# [1] = assay type: in vivo, human; conditions: for Tmax: healthy female subjects, median (range); for bioavailability: oral
# How it was run: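 Healthy female volunteers fasted about 10 h, then took a 100 mg oral tablet. A 13C-labeled microdose (15 µg/ml target, PEG-400 solution diluted in saline, filtered) was infused i.v. 4 h later. Plasma was sampled predose and 1–72 h post-oral, and 5–30 min post-i.v. Concentrations were measured by LC-MS/MS against a 0.0300–15.0 ng/ml calibration (1/x² weighting). Noncompartmental analysis used the actual i.v. dose, assayed from the unflushed infusion line.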
# [2] = Stability and adsorption of the venetoclax microdose solution; assay type: physicochemical; conditions: during formulation and process development
# [3] = cited from earlier work
# CYP3A4 enzyme = conditions: cited from earlier work
# [4] = 100 mg venetoclax oral tablet, fasting, N = 12, mean (%CV)
# [5] = female, human, plasma, po, 100 mg
# [6] = 100 µg 13C-venetoclax solution for IV infusion, N = 11, mean (%CV)
# [7] = 100 µg 13C-venetoclax solution for IV infusion, actual dose, N = 11, mean (%CV)
compound,measurement,setting,value
CC1(C)CCC(CN2CCN(c3ccc(C(=O)NS(=O)(=O)c4ccc(NCC5CCOCC5)c([N+](=O)[O-])c4)c(Oc4cnc5[nH]ccc5c4)c3)CC2)=C(c2ccc(Cl)cc2)C1 [venetoclax],AUCinf/dose,[1]; [4],19.3 (45%) (ng·h/ml)/mg
same,Cmax/dose,[1]; [4],1.49 (47%) (ng/ml)/mg
same,Tmax,"[1]; 100 mg venetoclax oral tablet, fasting, N = 12",4.2 (4.0–6.0) h
same,half-life,"[1]; female, human, plasma, iv, 100 µg, t 1/2, 100 µg 13C-venetoclax solution for IV infusion, N = 11, harmonic mean (pseudo %CV)",~14 h
same,bioavailability,"[1]; female, human, plasma, 100 mg",5.4%
same,AUC(0-inf),[1]; [5],1.93 µg·h/mL
same,AUC(0-t),[1]; [5],1.85 µg·h/mL
same,Cmax,[1]; [5],0.149 µg/mL
same,Tmax,"[1]; female, human, plasma, po, 100 mg, Tmax, 100 mg venetoclax oral tablet, fasting, N = 12",~4 h
same,half-life,"[1]; female, human, plasma, po, 100 mg, t 1/2, 100 mg venetoclax oral tablet, fasting, N = 12, harmonic mean (pseudo %CV)",~14 h
same,fraction metabolized by the liver in a single pass,[1]; from hepatic extraction ratio,6%
same,bioavailability,"[1]; human, plasma",18 to 28%
same,adsorptive losses on the infusion line,[2],1 to 2 µg/mL
same,pharmacokinetic linearity,[3],linear between 150 and 800 mg dose
same,terminal half-life,[3],16 h
same,time to reach Cmax after dosing,[3],6 to 8 h
same,metabolism,CYP3A4 enzyme,predominantly metabolized by the CYP3A4 enzyme
[^13C7]‐venetoclax [^13C‐venetoclax],t 1/2,"[1]; 100 µg 13C-venetoclax solution for IV infusion, N = 11, harmonic mean (pseudo %CV)",14.4 (5.5) h
same,AUCinf,[1]; [6],0.036 (39%) µg·h/ml
same,AUCt,[1]; [6],0.034 (37%) µg·h/ml
same,Cmax,[1]; [6],0.019 (19%) µg/ml
same,AUCinf/dose,[1]; [7],324 (37%) (ng·h/ml)/mg
same,AUCt/dose,[1]; [7],310 (36%) (ng·h/ml)/mg
same,Cmax/dose,[1]; [7],176 (16%) (ng/ml)/mg
